The text below walks through data of ChEMBL document CHEMBL4251693, “Indolylmaleimide Derivative IM-17 Shows Cardioprotective Effects in Ischemia-Reperfusion Injury” (ACS Med Chem Lett, 2018).

The subject of data set [1] is HL-60. Put plainly: Cytoprotective activity against H2O2-induced necrosis in human HL60 cells assessed as increase in cell viability at 10 uM incubated for 1 hr followed by H2O2 stimulation measured after 4 hrs by Alamar blue assay. The class given is functional, cell-based. In a few lines: (§1)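 HL-60 cells exposed to low-level H2O2 (30 μM, 4 h) with or without test agent (10 μM) or Z-VAD (100 μM). Viability read by AlamarBlue; morphology by phase-contrast imaging.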

Data set [2] in a line: Stability in rat liver S9 fraction at 5 uM after 30 mins by HPLC method. The class given is ADME, subcellular. As to conditions: s9, 0.5 h.
The subject of data set [3] is Jurkat. Description: Cytoprotective activity against FasL-induced necroptosis in human Jurkat cells assessed as increase in cell viability at 10 uM incubated for 1 hr followed by FasL stimulation measured after 20 hrs by Alamar blue assay. In kind it is functional, cell-based. In a few lines:
(§2)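 Jurkat necroptosis induced with FasL (100 ng/mL, 20 h) together with Z-VAD (100 μM) or cycloheximide (5 μM). Test agents were run at 10 μM alongside a necroptosis inhibitor at 30 μM. Viability read by AlamarBlue; morphology examined by phase-contrast imaging.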
For orientation: Alamar Blue is a resazurin reagent that responds to reducing activity.

The subject of data set [4] is HL-60. Description: Cytoprotective activity against H2O2-induced necrosis in human HL60 cells incubated for 1 hr followed by H2O2 stimulation by LDH release assay. The class given is functional, cell-based. As to conditions: HL-60, 1 h. An outline of the steps: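 Necrosis of HL-60 cells induced by H2O2 and quantified as lactate dehydrogenase release from the cytosol; IC50 derived.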
For orientation: LDH leaks from cells whose membrane has failed.

The test system of data set [5] is Jurkat. Description: Cytoprotective activity against CHX-induced necroptosis in human Jurkat cells assessed as increase in cell viability at 10 uM incubated for 1 hr followed by CHX stimulation by phase contrast microscopy. In kind it is functional, cell-based. An outline of the steps:
as §2

Data set [6] relates to HL-60. Description: Cytoprotective activity against camptothecin-induced apoptosis in human HL60 cells assessed as increase in cell viability at 10 uM incubated for 1 hr followed by camptothecin stimulation measured after 6 hrs by Alamar blue assay. In kind it is functional, cell-based. An outline of the steps:
(§3)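 HL-60 cells given a death inducer with or without test agent (10 μM) or Z-VAD (100 μM). Inducers were actinomycin D 1 μM for 6 h, camptothecin 1 μM for 6 h, etoposide 100 μM for 4 h, FasL 100 ng/mL for 18 h, H2O2 100 μM for 3 h, and TBHP 30 μM for 3 h. Viability read by AlamarBlue.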

Data set [7] has as its system HL-60. Put plainly: Cytoprotective activity against H2O2-induced necrosis in human HL60 cells assessed as increase in cell viability at 10 uM incubated for 1 hr followed by H2O2 stimulation measured after 3 hrs by Alamar blue assay. In kind it is functional, cell-based. In a few lines:
as §3

Data set [8] relates to HL-60. Put plainly: Cytoprotective activity against H2O2-induced apoptosis in human HL60 cells assessed as increase in cell viability at 10 uM incubated for 1 hr followed by H2O2 stimulation measured after 4 hrs in presence of caspase inhibitor Z-VAD by Alamar blue assay. In kind it is functional, cell-based. In a few lines: as §1
The test system of data set [9] is HL-60. Put plainly: Cytoprotective activity against Fas ligand-induced apoptosis in human HL60 cells assessed as increase in cell viability at 10 uM incubated for 1 hr followed by Fas ligand stimulation measured after 18 hrs by Alamar blue assay. In kind it is functional, cell-based. In a few lines: as §3
Data set [10] has as its system HL-60. Description: Cytoprotective activity against H2O2-induced necrosis in human HL60 cells assessed as increase in cell viability at 10 uM incubated for 1 hr followed by H2O2 stimulation measured after 4 hrs by phase contrast microscopy. In kind it is functional, cell-based. An outline of the steps: as §1
The subject of data set [11] is HL-60. Put plainly: Cytoprotective activity against H2O2-induced necrosis in human HL60 cells assessed as increase in cell viability at 10 uM incubated for 1 hr followed by H2O2 stimulation measured after 4 hrs in presence of caspase inhibitor Z-VAD by phase contrast microscopy. The class given is functional, cell-based. An outline of the steps: as §1
In data set [12] the test system is Jurkat. Put plainly: Cytoprotective activity against CHX-induced necroptosis in human Jurkat cells assessed as increase in cell viability at 10 uM incubated for 1 hr followed by CHX stimulation by Alamar blue assay. The class given is functional, cell-based. In a few lines:
as §2

Data set [13] concerns Jurkat. Put plainly: Cytoprotective activity against Z-VAD-induced necroptosis in human Jurkat cells assessed as increase in cell viability at 10 uM incubated for 1 hr followed by Z-VAD stimulation by phase contrast microscopy. The class given is functional, cell-based. An outline of the steps: as §2
In data set [14] the test system is Jurkat. Description: Cytoprotective activity against Z-VAD-induced necroptosis in human Jurkat cells assessed as increase in cell viability at 10 uM incubated for 1 hr followed by Z-VAD stimulation by Alamar blue assay. In kind it is functional, cell-based. In a few lines:
as §2

For data set [15], the system named is H9c2. Put plainly: Cytoprotective activity against TBHP-induced necrosis in rat H9c2 cells incubated for 4 hrs by LDH release assay. In kind it is functional, cell-based. The conditions noted are these: H9c2, 4 h. In a few lines: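 Rat cardiomyoblast H9c2 cells treated with TBHP (300 μM) with or without test compound; necrotic cell death quantified by LDH release assay.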

The nature of data set [16]: Solubility of the compound in water. In kind it is physicochemical. As to conditions: buffer.
The test system of data set [17] is HL-60. Description: Cytoprotective activity against TBHP-induced necrosis in human HL60 cells assessed as increase in cell viability at 10 uM incubated for 1 hr followed by TBHP stimulation measured after 3 hrs by Alamar blue assay. In kind it is functional, cell-based. An outline of the steps: as §3
Data set [18] deals with Jurkat. Put plainly: Cytoprotective activity against FasL-induced necroptosis in human Jurkat cells assessed as increase in cell viability at 10 uM incubated for 1 hr followed by FasL stimulation measured after 20 hrs by phase contrast microscopy. The class given is functional, cell-based. In a few lines: as §2
For data set [19], the system named is H9c2. Description: Cytotoxicity against rat H9c2 cells at 30 uM. As to conditions: h9c2, 30 µM. In kind it is cell-based.
Data set [20] has as its system HL-60. Put plainly: Cytoprotective activity against etoposide-induced apoptosis in human HL60 cells assessed as increase in cell viability at 10 uM incubated for 1 hr followed by etoposide stimulation measured after 4 hrs by Alamar blue assay. In kind it is functional, cell-based. In a few lines: as §3
Data set [21] concerns HL-60. Description: Cytoprotective activity against actinomycin D-induced apoptosis in human HL60 cells assessed as increase in cell viability at 10 uM incubated for 1 hr followed by actinomycin D stimulation measured after 6 hrs by Alamar blue assay. In kind it is functional, cell-based. An outline of the steps:
as §3

Data set [22] relates to HL-60. Put plainly: Cytoprotective activity against H2O2-induced necrosis in human HL60 cells assessed as increase in cell viability at 10 uM incubated for 1 hr followed by H2O2 stimulation measured after 4 hrs in presence of caspase inhibitor Z-VAD by Alamar blue assay. The class given is functional, cell-based. An outline of the steps:
as §1

In data set [23] the test system is Jurkat. Description: Cytoprotective activity against FasL-induced apoptosis in human Jurkat cells assessed as increase in cell viability at 10 uM incubated for 1 hr followed by FasL stimulation measured after 18 hrs by Alamar blue assay. In kind it is functional, cell-based. An outline of the steps: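 Jurkat cells exposed to FasL (100 ng/mL, 18 h) with or without test agent (10 μM) or Z-VAD (100 μM). Viability measured by AlamarBlue and morphology by phase-contrast imaging.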

Data set [24] concerns HL-60. Description: Cytoprotective activity against H2O2-induced apoptosis in human HL60 cells assessed as increase in cell viability at 10 uM incubated for 1 hr followed by H2O2 stimulation measured after 4 hrs in presence of caspase inhibitor Z-VAD by phase contrast microscopy. The class given is functional, cell-based. An outline of the steps: as §1

The term pIC50 denotes the IC50 on a negative log10 scale, so that one unit is a factor of ten. Read a low pIC50 as a large IC50.

pIC50: −log10 of the molar value. Active and inactive are the calls of the source. The calls are words filed in the database; no cut-off is given here.

Turning to `CCCCCNC1=C(c2cn(C)c3ccccc23)C(=O)N(C)C1=O`, the result with HL-60 [1], in the data set with HL-60 [7], in the data set with HL-60 [8], in the data set on HL-60 [10], in the data set on HL-60 [11] and with HL-60 [17] was Active. Moreover, the result in the data set with HL-60 [22] and in the data set on HL-60 [24] was Active. Further, the Stability entry in [2] is “Unstable”. The result with Jurkat [3], in the data set with Jurkat [5], in the data set on HL-60 [6], with HL-60 [9], with Jurkat [12] and with Jurkat [13] was inactive. Further, the result with Jurkat [14], in the data set on Jurkat [18], in the data set with HL-60 [20], in the data set with HL-60 [21] and in the data set with Jurkat [23] was inactive. The pIC50 was 6.60 in the data set with HL-60 [4] and 5.41 in the data set on H9c2 [15]. Moreover, in data set [16], the solubility entry is reported as “Insoluble”. Besides, the Activity entry with H9c2 [19] is “Non-Toxic”.
